Source: ChEMBL document CHEMBL1926643, “Synthesis, anti-inflammatory activity and molecular docking studies of 2,5-diarylfuran amino acid derivatives” (Eur J Med Chem, 2012)
Calls of active or inactive are those of the source. The calls are words filed in the database; no cut-off is given here.

Assays:
[1] = target: T1, Prostaglandin G/H synthase 1 (Rattus norvegicus) (UniProt Q63921); assay: Inhibition of COX-1 in rat leukocytes assessed as reduction in PGE2 production from arachidonic acid at 10 nM preincubated for 10 mins by EIA; assay type: cell-based
T1 sequence (whole entry): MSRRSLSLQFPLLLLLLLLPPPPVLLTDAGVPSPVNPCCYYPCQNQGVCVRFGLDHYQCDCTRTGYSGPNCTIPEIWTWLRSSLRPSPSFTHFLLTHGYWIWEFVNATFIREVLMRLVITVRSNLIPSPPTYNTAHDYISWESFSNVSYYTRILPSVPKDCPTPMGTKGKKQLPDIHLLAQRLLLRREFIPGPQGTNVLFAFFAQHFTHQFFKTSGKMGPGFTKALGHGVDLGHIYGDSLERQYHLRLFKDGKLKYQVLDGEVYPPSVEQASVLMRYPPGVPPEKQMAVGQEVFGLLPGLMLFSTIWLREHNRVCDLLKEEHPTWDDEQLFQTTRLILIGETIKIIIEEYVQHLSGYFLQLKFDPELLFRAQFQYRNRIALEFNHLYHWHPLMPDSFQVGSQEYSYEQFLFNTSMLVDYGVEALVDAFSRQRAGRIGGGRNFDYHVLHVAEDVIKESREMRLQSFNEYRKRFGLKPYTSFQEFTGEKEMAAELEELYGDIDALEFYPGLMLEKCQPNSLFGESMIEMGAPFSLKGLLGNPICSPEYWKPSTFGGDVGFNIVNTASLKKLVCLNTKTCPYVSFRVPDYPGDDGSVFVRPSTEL

[2] = Cytotoxicity against LPS-stimulated Wistar rat neutrophils assessed as reduction in cell viability at 10 nM after 18 hrs by trypan blue staining method; assay type: cell-based; settings: neutrophil, 0.01 µM
Outline: (§1)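 Neutrophils were elicited in male Wistar rats by intraperitoneal oyster glycogen (1%, 10 mL) and harvested after 4 h. Cells were exposed to compound at 1, 10, 100 or 1000 nM, with or without LPS, for 18 h in RPMI1640 with 10% FBS. Viability was scored by trypan blue staining against medium-only controls.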

[3] = Cytotoxicity against Wistar rat neutrophils assessed as reduction in cell viability at 10 nM after 18 hrs by trypan blue staining method; assay type: cell-based; settings: neutrophil, 0.01 µM; outline: as §1
[4] = tested on: Neutrophil; assay: Antiinflammatory activity in Wistar rat neutrophils assessed as decrease in LPS-induced PGE2 secretion at 10 nM after 18 hrs by EIA; assay type: functional, cell-based
Outline: (§2)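 Neutrophils were taken from male Wistar rats 4 h after intraperitoneal oyster glycogen (1%, 10 mL). Cells were cultured in RPMI1640 with 10% FBS, with compound at 10 nM, with or without LPS, for 18 h. PGE₂ in the culture supernatant was quantified by EIA. Data are the mean ± s.e.m. of cells from four animals, compared against medium-only control cells.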

[5] = tested on: Neutrophil; assay: Antiinflammatory activity in Wistar rat neutrophils assessed as decrease in PGE2 level at 10 nM after 18 hrs by EIA; assay type: functional, cell-based; outline: as §2

inhibition [1]	Compound	Activity [2]	Activity [3]	Activity [4]	Activity [5]
inactive	COc1ccc(-c2ccc(-c3cccc(NC(=O)[C@H](CCCNC(=N)NS(=O)(=O)c4ccc(C)cc4)NC(=O)OC(C)(C)C)c3)o2)cc1				
inactive	COc1ccc(-c2ccc(-c3cccc(NC(=O)[C@H](Cc4ccccc4)NC(=O)OC(C)(C)C)c3)o2)cc1	Non-toxic	Non-toxic	inactive	inactive
inactive	COc1ccc(-c2ccc(-c3cccc(NC(=O)CNC(=O)OC(C)(C)C)c3)o2)cc1				
inactive	COc1ccc(-c2ccc(-c3cccc(NC(=O)[C@H](C)NC(=O)OC(C)(C)C)c3)o2)cc1				
inactive	COc1ccc(-c2ccc(-c3cccc(NC(=O)[C@H](CSCc4ccccc4)NC(=O)OCc4ccccc4)c3)o2)cc1	Non-toxic	Non-toxic	inactive	inactive
inactive	COc1ccc(-c2ccc(-c3cccc(NC(=O)[C@@H]4CCCN4C(=O)OC(C)(C)C)c3)o2)cc1	Non-toxic	Non-toxic	Active	inactive
inactive	COc1ccc(-c2ccc(-c3cccc(NC(=O)[C@@H](NC(=O)OC(C)(C)C)C(C)C)c3)o2)cc1	Non-toxic	Non-toxic	inactive	inactive
inactive	COc1ccc(-c2ccc(-c3cccc(NC(=O)[C@H](CCC(=O)OC(C)(C)C)NC(=O)OCC4c5ccccc5-c5ccccc54)c3)o2)cc1				
inactive	COc1ccc(-c2ccc(-c3cccc(NC(=O)[C@H](CC(C)C)NC(=O)OC(C)(C)C)c3)o2)cc1				
	Cc1ccc(-c2cc(C(F)(F)F)nn2-c2ccc(S(N)(=O)=O)cc2)cc1			Active	inactive
inactive	COc1ccc(-c2ccc(-c3cccc(NC(=O)[C@H](COC(=O)c4ccccc4)NC(=O)OC(C)(C)C)c3)o2)cc1				
inactive	COc1ccc(-c2ccc(-c3cccc(NC(=O)[C@H](CCSC)NC(=O)OC(C)(C)C)c3)o2)cc1				
